Assay results reported in ChEMBL document CHEMBL2040545, “Anti-influenza activity of marchantins, macrocyclic bisbibenzyls contained in liverworts” (2011).
Active and inactive are the calls of the source. No cut-off for these calls is given here.

Tests used:
[1] = target: Polymerase acidic protein (Influenza A virus (A/Puerto Rico/8/1934(H1N1))) (UniProt P03433); experiment: Inhibition of PA endonuclease at 10 uM; type: functional
Method in brief: (§1)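 Recombinant His-tagged influenza A PA N-terminal endonuclease domain from E. coli, purified on Ni2+-agarose and then Q anion exchange, used at about 0.1 µM (0.35 µg/100 µl). Buffer at pH 7.3, 1 µg M13mp18 single-stranded circular DNA as substrate, compound at 1 or 10 µM. Digestion read by agarose electrophoresis with ethidium bromide staining. No-enzyme control included.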

[2] = target: Polymerase acidic protein (Influenza A virus (A/Puerto Rico/8/1934(H1N1))) (UniProt P03433); experiment: Inhibition of PA endonuclease at 1 uM; type: functional; method in brief: as §1
[3] = target: Polymerase acidic protein (Influenza A virus (A/Puerto Rico/8/1934(H1N1))) (UniProt P03433); experiment: Inhibition of Influenza Viral Focus Formation at 13 uM relative to control; type: functional, cell-based; settings: Canis lupus familiaris, MDCK
Method in brief: (§2)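 MDCK cells infected with B/Malaysia/2506/2004 at m.o.i. 0.001, adsorbed 30 min at 37 °C, washed. Compound (50, 12.5 or 3.1 µM, DMSO vehicle) added in growth medium, no pre-incubation. Supernatant sampled daily over 3 days at 37°C. Each sample titrated 10-fold on fresh MDCK, ethanol-fixed after 1 day. Foci stained with anti-NP serum and the PAP/DAB method, then counted as FFU/ml.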

[4] = target: Polymerase acidic protein (Influenza A virus (A/Puerto Rico/8/1934(H1N1))) (UniProt P03433); experiment: Inhibition of Influenza Viral Focus Formation at 50 uM relative to control; type: functional, cell-based; settings: Canis lupus familiaris, MDCK; method in brief: as §2
[5] = (§3) Inhibition of Influenza Replication; type: functional, Canis lupus familiaris, MDCK
Method in brief: (§4)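 MDCK monolayers (MEM, 10% FBS, 37 °C). Compounds at 6.25–50 µM, DMSO vehicle, premixed 30 min at 37°C with TCID50 of A/Hiroshima/52/2006 (H3N2), A/Solomon/3/2006 (H1N1) or B/Malaysia/2506/2004, then added to PBS-washed cells. Incubated 4 days at 34°C, 5% CO2. Cells fixed in 10% formaldehyde; surviving cells stained with naphthol blue black.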

[6] = as §3; type: functional, Canis lupus familiaris, MDCK; method in brief: as §4; remark: listed apart in the source
[7] = as §3; type: functional, Canis lupus familiaris, MDCK; method in brief: as §4; remark: listed apart in the source

COc1c2ccoc2c(OC)c2oc(=O)ccc12
inhibition [1]: inactive
inhibition [2]: inactive

COc1cccc2c1Oc1cccc(c1)CCc1cc(OC)c(OC)c(c1)Oc1ccc(cc1)CC2
inhibition [3]: -2.75%
inhibition [1]: inactive
inhibition [4]: 5.78%
inhibition [2]: inactive

C[C@H]1OC(=O)C=C[C@@H]1O
inhibition [1]: inactive
inhibition [2]: inactive

COc1ccc(/C=C/c2cc(OC)cc(=O)o2)cc1
inhibition [1]: inactive
inhibition [2]: inactive

COc1cc(/C=C/c2ccccc2)oc(=O)c1
inhibition [1]: inactive
inhibition [2]: inactive

CC(C)=CCOc1c2occc2cc2ccc(=O)oc12
inhibition [1]: inactive
inhibition [2]: inactive

CC(C)[C@@H](C)/C=C/[C@@H](C)[C@H]1CCC2=C3C=CC4=CCCC[C@]4(C)[C@H]3CC[C@@]21C
inhibition [1]: inactive
inhibition [2]: inactive

COc1c2ccoc2c(OCC=C(C)C)c2oc(=O)ccc12
inhibition [1]: inactive
inhibition [2]: inactive

COC1=CC(=O)O[C@@H](/C=C/c2ccccc2)C1
inhibition [1]: inactive
inhibition [2]: inactive

COc1ccc2ccc(=O)oc2c1CC=C(C)C
inhibition [1]: inactive
inhibition [2]: inactive

COC(=O)c1[nH]c(C(=O)OC)c(-c2c[nH]c3ccc(O)cc23)c1-c1c[nH]c2ccccc12
inhibition [1]: inactive
inhibition [2]: inactive

COC1=CC(=O)O[C@@H](/C=C/c2ccc3c(c2)OCO3)C1
inhibition [1]: inactive
inhibition [2]: inactive

CC(C)=CCOc1c2ccoc2cc2oc(=O)ccc12
inhibition [1]: inactive
inhibition [2]: inactive

Oc1ccc2cc1Oc1ccc(cc1)CCc1cccc(c1)Oc1c(O)cccc1CC2
inhibition [1]: inactive
inhibition [2]: inactive

C=CCc1ccc(O)c(-c2cc(CC=C)ccc2O)c1
inhibition [1]: inactive
inhibition [2]: inactive

COc1cc(C)cc(C(=O)c2cc(O)cc(OC)c2CO)c1O
inhibition [1]: inactive
inhibition [2]: inactive

Oc1cc2cc(c1O)Oc1ccc(cc1)CCc1cccc(O)c1Oc1cccc(c1)CC2 [MARCHANTIN A]
inhibition [3]: 2.33%
inhibition [1]: Active
inhibition [4]: 10.2%
Inhibition [5]: 50 µM
inhibition [2]: inactive

Oc1cc2cc(c1O)Oc1ccc(cc1)CCc1ccc(O)c(O)c1Oc1cccc(c1)CC2
inhibition [1]: Active
inhibition [2]: inactive

C=CCc1ccc(O)c(-c2ccc(O)c(CC=C)c2)c1
inhibition [1]: inactive
inhibition [2]: inactive

Oc1ccc2c(c1)CCc1ccc(O)c(c1)Oc1ccc(cc1)CCc1cccc(c1)O2
inhibition [1]: inactive
inhibition [2]: inactive

Oc1ccc2cc1Oc1ccc(cc1)CCc1cccc(O)c1Oc1cccc(c1)CC2
inhibition [1]: inactive
inhibition [2]: inactive

COc1c2occc2cc2ccc(=O)oc12
inhibition [1]: inactive
inhibition [2]: inactive

COc1cc(O)cc(C(=O)c2cc(C)cc(OC)c2OC)c1CO
inhibition [1]: inactive
inhibition [2]: inactive

COC1=CC(=O)O[C@@H](CCc2ccccc2)C1
inhibition [1]: inactive
inhibition [2]: inactive

COC1Cc2cccc(c2)Oc2c(O)cccc2CCc2ccc(cc2)Oc2cc1cc(O)c2O (stereo unspecified) [MARCHANTIN E]
inhibition [3]: 2.96%
inhibition [1]: Active
inhibition [4]: 4.44%
Inhibition [6]: 50 µM
Inhibition [5]: 25 µM
Inhibition [7]: 50 µM
inhibition [2]: inactive

Oc1cccc(CCc2ccc(Oc3cc(CCc4cccc(O)c4)cc(O)c3O)cc2)c1 [PERROTETTIN F]
inhibition [1]: Active
Inhibition [5]: 50 µM
inhibition [2]: inactive

COc1c2ccoc2cc2oc(=O)ccc12
inhibition [1]: inactive
inhibition [2]: inactive

C/C=C(\C)C(=O)CC1C2=CC(=O)[C@](C)(OC(C)=O)C(=O)C2=COC12OC(C)CCC2O (stereo partly specified)
inhibition [1]: inactive
inhibition [2]: inactive

COC(=O)c1[nH]c(C(=O)OC)c(-c2c[nH]c3ccc(O)cc23)c1-c1c[nH]c2ccc(O)cc12
inhibition [1]: inactive
inhibition [2]: inactive

COc1cc2c(cc1O)-c1ccc(O)cc1CCc1cc(O)c(O)c(c1)Oc1ccc(cc1)CC2
inhibition [3]: -4.66%
inhibition [1]: Active
inhibition [4]: 5.11%
inhibition [2]: inactive

CC1(C)OC1COc1c2occc2cc2ccc(=O)oc12 (stereo unspecified)
inhibition [1]: inactive
inhibition [2]: inactive

COc1ccc2c(c1)CCc1ccc(cc1)Oc1cc(ccc1O)CCc1ccc-2c(O)c1
inhibition [3]: -3.59%
inhibition [1]: inactive
inhibition [4]: 5.56%
inhibition [2]: inactive

COc1cccc2c(-c3ccc(O)c4c(OC)cccc34)ccc(O)c12
inhibition [1]: inactive
inhibition [2]: inactive
